Assay results reported in PMC5694347 (Clinical cancer research : an official journal of the …, 2015).

Tested on: NQO1
Assay: Whole blood reverse-transcriptase-PCR of NRF-2-regulated genes
Type: in vivo, human
Details: approximate
Summary of the method: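 Whole blood was collected in PAXgene tubes at screening, at baseline and during cycle 1. Schedule A: day 1 at 4 and 8 h, day 2 pre-dose, day 5. Schedule B: days 1 and 11 at 4, 8 and 23 h, pre-dose days 4 and 11, day 15. Eight genes were assayed by RT-PCR, with ΔCt against four housekeeping genes (18S, B2M, RPLP0, UBC). Percent change = (2^−(post ΔCt − baseline ΔCt) − 1) × 100. Undetermined Ct was set to 40.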

How did the “NQO1 expression in whole blood, maximal change from baseline” value (doses of 25–83 mg/m^2, cycle 1 day 1) turn out when NS(=O)(=O)OC[C@@H]1C[C@@H](n2ccc3c(N[C@H]4CCc5ccccc54)ncnc32)C[C@@H]1O [pevonedistat] was run?
The value was 250% to 400%.

And the “NQO1 expression in whole blood, maximal change from baseline” value (doses of 110–261 mg/m^2, cycle 1 day 1)?
The value was 700% to 800%.
